The text below walks through data of PubChem BioAssay.

As usually defined, the viability is a read-out of living cells in per cent, often relative to untreated cells. In general, inhibition refers to the change of the read-out against control, counted positive when it falls.

Each structure is given as a SMILES string. Active and inactive are the calls of the source.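 The calls were made as follows, unless noted: active = viability at or below 10% of carrier control in both of two separate runs; inconclusive = viability at or below 10% in only one of the two runs; inactive = the rest.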

A short description of test [1]: Her2 expression decrease, cell viability multiplex – SKBR3 breast tumor cells, AlphaScreen, ATP viability, primary screen (AID 461;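 active = Her2 level under about 52% in both replicate screens, with viability over 70% of control, limit read from the data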;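 as to Her2 level: lower value means less Her2 protein in the cells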;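 as to viability: percent of carrier control wells set as 100% viability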). The note with it: SKBR3 Her2 protein level, 18-24 h, measured here: SKBR3 viability, ATP luminescence, at 10 µM.
Test [2] concerns the target Receptor tyrosine-protein kinase erbB-2 (Homo sapiens) (UniProt P04626). Described as above. The note with it: 18-24 h, at 10 µM, stronger effect = lower value.
A short description of test [3]: reduced viability of SK-BR-3 breast cancer cells – cell-based, 24 h, human, pilot screen (AID 572).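 Also: compound exposure lasted between 18 and 24 h rather than exactly 24 h; 100% = carrier-treated control wells.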 The note with it: SK-BR-3 viability, CellTiter-Glo luminescence, at 10 µM, stronger effect = lower value. For orientation: ATP-based viability assays read luminescence as a measure of living cells.
A short description of test [4]: HUVEC growth inhibition – cell-based, human, primary screen (AID 575;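 active = viability at or below 30% in both replicate assays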;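 also: 100% = median of untreated cell wells with 0.1% DMSO on each plate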). The note with it: HUVEC proliferation, CellTiter-Glo luminescence, 72 h; at 10 µM; stronger effect = lower value. The gist of the method: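 System – primary HUVEC, no more than 12 passages · Medium – Low-serum (2% FBS) EBM, supplemented · Times – 72 h exposure, 37 °C, 5% CO2, 30 min RT equilibration · Measured by – luminescent ATP assay · Read-out – % viability relative to median vehicle-well signal on each plate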

Test [5] is described as follows: H69AR cell proliferation blockers – human, duplicate replicates, primary screen (AID 580;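 active = viability at or under a set limit in both replicates, limit being median viability minus 3 SD, cut at about 48% in these data, passing the limit was not always enough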;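 also: 100% = mean luminescence of untreated wells and 0% = no signal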). The note with it: H69AR lung tumor cells viability, ATP luminescence, 72 h; at 10 µM; stronger effect = lower value.
Test [6] can be described thus: MRP1 drug-resistance reversers in H69AR cells – cell-based, doxorubicin co-treatment, pilot screen (AID 601;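 active = viability loss from added drug above about 55%, and viability with drug at most 40%, in both replicates, limit read from the data, passing the limit was not always enough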). The note with it: CellTiter-Glo, 72 h, at 10 µM; for differential viability (reversal): stronger effect = higher value.
The nature of test [7]: yeast transport mutant growth inhibition pilot in 384-well plates, post-Golgi transport modulator project (AID 636; in the data active = inhibition above about 31%). The note with it: absorbance 615 nm, about 18 h, stronger effect = higher value.
A short description of test [8]: growth suppression of yeast trafficking mutant, preliminary HTS, modulators of trafficking downstream of Golgi apparatus project, 1536-format plate, OD 615 nm (AID 637; in the data active = inhibition above about 30%). The note with it: yeast transport mutant growth, absorbance 615 nm, 18 h; stronger effect = higher value.
Setting [9] is: H69AR cells + 2 uM doxorubicin, measured here: viability with 2 uM doxorubicin, stronger effect = lower value.
Where [10] appears, read: H69AR cells, compound alone cytotoxicity.

Sequence of Receptor tyrosine-protein kinase erbB-2 (Homo sapiens) (P04626 whole entry, looked up): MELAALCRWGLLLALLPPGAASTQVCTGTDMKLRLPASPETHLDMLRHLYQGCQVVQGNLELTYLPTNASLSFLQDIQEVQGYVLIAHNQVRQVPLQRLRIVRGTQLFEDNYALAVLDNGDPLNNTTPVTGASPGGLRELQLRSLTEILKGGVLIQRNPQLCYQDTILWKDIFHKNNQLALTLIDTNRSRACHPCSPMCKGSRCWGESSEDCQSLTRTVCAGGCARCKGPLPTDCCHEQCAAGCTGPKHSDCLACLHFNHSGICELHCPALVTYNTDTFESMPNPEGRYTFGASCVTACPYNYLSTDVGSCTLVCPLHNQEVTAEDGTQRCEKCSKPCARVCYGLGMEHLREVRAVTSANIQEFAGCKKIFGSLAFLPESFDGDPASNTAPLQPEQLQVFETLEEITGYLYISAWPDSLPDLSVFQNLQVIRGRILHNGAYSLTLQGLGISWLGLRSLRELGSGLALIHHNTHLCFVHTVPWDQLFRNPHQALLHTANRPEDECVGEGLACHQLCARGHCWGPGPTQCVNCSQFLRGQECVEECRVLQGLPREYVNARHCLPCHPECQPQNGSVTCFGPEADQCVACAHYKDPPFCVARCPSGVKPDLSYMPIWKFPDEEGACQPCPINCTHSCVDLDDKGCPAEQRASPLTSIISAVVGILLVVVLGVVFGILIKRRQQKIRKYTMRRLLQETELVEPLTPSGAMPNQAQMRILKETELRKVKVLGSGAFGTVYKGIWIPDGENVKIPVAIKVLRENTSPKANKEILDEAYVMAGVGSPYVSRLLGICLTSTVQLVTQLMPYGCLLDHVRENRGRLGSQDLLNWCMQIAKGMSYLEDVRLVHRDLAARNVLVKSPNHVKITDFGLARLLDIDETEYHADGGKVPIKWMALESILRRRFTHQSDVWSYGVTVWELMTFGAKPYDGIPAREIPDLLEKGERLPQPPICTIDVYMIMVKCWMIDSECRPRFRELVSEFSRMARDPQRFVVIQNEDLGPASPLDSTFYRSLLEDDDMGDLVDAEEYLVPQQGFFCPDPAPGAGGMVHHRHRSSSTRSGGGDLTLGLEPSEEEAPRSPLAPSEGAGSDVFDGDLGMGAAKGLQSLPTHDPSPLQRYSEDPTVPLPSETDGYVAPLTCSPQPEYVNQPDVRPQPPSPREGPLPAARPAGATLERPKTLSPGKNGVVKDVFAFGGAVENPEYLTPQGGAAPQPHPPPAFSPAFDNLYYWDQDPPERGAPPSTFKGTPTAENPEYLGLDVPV

As for `COC(=O)c1sc(N)c(C(=O)OC)c1CSc1nc2sc3c(c2c(=O)n1C)CCC3`, the viability in test [1] is 88%; in test [3], 88% (inactive); in test [4], 81.5% (inactive); in test [5] it was 62.3% (inactive); in test [6] (setting [9]) it was 53.5%; in test [6] (setting [10]), 62.3%. Moreover, the Her2 level in test [2] is 103% (inactive). The differential viability (reversal) in test [6] (H69AR cells + 2 uM doxorubicin) was 8.74% (inactive). Besides, the inhibition in test [7] is -2.84% (inactive); in test [8], 2.62% (inactive).

`O=C(Nc1cccnc1)Nc1ccc2c(c1)OCO2`: the viability in test [1] was 102%; in test [3], 102% (inactive); in test [4], 78.1% (inactive); in test [5], 82.7% (inactive); in test [6] (setting [9]), 69.8%; in test [6] (setting [10]), 82.7%. The Her2 level in test [2] was 74% (inactive). The differential viability (reversal) in test [6] (H69AR cells + 2 uM doxorubicin) is 12.9% (inactive). Further, the inhibition in test [7] was -2.24% (inactive); in test [8], 6.03% (inactive).

As to `CCOC(=O)N1CCN(C(=O)COc2ccc(Br)cc2Cl)CC1`, the viability in test [1] is 96%; in test [3], 96% (inactive); in test [4] it was 117% (inactive); in test [5], 93.7% (inactive); in test [6] (setting [9]) it was 91.2%; in test [6] (setting [10]), 93.7%. In addition, in test [2], the Her2 level is 112% (inactive). In addition, in test [6] (H69AR cells + 2 uM doxorubicin), the differential viability (reversal) is 2.46% (inactive). Moreover, the inhibition was -1.17% (inactive) in test [7] and -5.33% (inactive) in test [8].

Regarding `Cc1ccc(C(=O)CSc2nnc(-c3cccnc3)n2N)cc1`, the viability in test [1] is 104%; in test [3], 104% (inactive); in test [4], 68.9% (inactive); in test [5], 28.2% (active); in test [6] (setting [9]), 77.4%; in test [6] (setting [10]), 28.2%. Further, the Her2 level in test [2] is 89.5% (inactive). Besides, the differential viability (reversal) in test [6] (H69AR cells + 2 uM doxorubicin) was -49.2% (inactive). Further, the inhibition in test [7] is -0.93% (inactive); in test [8] it was 0.97% (inactive).

`O=C(O)CCCC(=O)Nc1nc(-c2ccc(F)cc2)cs1`: the viability was 97.5% in test [1]; 97.5% (inactive) in test [3]; 83.3% (inactive) in test [4]; 96.5% (inactive) in test [5]; 92.4% in test [6] (setting [9]); 96.5% in test [6] (setting [10]). The Her2 level in test [2] was 75.5% (inactive). Also, the differential viability (reversal) in test [6] (H69AR cells + 2 uM doxorubicin) was 4.08% (inactive). The inhibition was -3.95% (inactive) in test [7] and -4.5% (inactive) in test [8].

Turning to `CCCC(=O)Nc1ccccc1-c1nnn(CC(=O)Nc2ccc(OCC)cc2)n1`, the viability was 108% in test [1]; 108% (inactive) in test [3]; 62% (inactive) in test [4]; 89.1% (inactive) in test [5]; 97.9% in test [6] (setting [9]); 89.1% in test [6] (setting [10]). In test [2], the Her2 level is 87% (inactive). Moreover, the differential viability (reversal) in test [6] (H69AR cells + 2 uM doxorubicin) was -8.82% (inactive). The inhibition was 1.82% (inactive) in test [7] and -4.75% (inactive) in test [8].

Take `Cc1ccc(-c2nnn(CC(=O)NC3CC4CCC3C4)n2)cc1` (stereo not given): the viability was 109% in test [1]; 109% (inactive) in test [3]; 118% (inactive) in test [4]; 93.3% (inactive) in test [5]; 88.2% in test [6] (setting [9]); 93.3% in test [6] (setting [10]). The Her2 level in test [2] was 91% (inactive). The differential viability (reversal) in test [6] (H69AR cells + 2 uM doxorubicin) was 5.1% (inactive). Also, the inhibition is -6.58% (inactive) in test [7] and -6.77% (inactive) in test [8].

Consider `O=C(Nc1ccc2snnc2c1)N1CCSCC1`, for which the viability in test [1] was 108%; in test [3], 108% (inactive); in test [4], 103% (inactive); in test [5], 98.9% (inactive); in test [6] (setting [9]), 96.2%; in test [6] (setting [10]) it was 98.9%. The Her2 level in test [2] was 104% (inactive). The differential viability (reversal) in test [6] (H69AR cells + 2 uM doxorubicin) was 2.63% (inactive). Moreover, the inhibition in test [7] was 0.77% (inactive); in test [8] it was -0.5% (inactive).

On to `CCCc1[nH]nc2c1C(c1cccc(OC(=O)c3ccco3)c1)C(C#N)=C(N)O2` (stereo not given), for which the viability in test [1] was 93.5%; in test [3], 93.5% (inactive); in test [4], 81.6% (inactive); in test [5] it was 95.3% (inactive); in test [6] (setting [9]), 94.1%; in test [6] (setting [10]) it was 95.3%. In test [2], the Her2 level is 72% (inactive). Also, in test [6] (H69AR cells + 2 uM doxorubicin), the differential viability (reversal) is 1.18% (inactive). In addition, the inhibition is -3.16% (inactive) in test [7] and -1.11% (inactive) in test [8].

In the case of `O=C(CSc1n[nH]c(-c2cccs2)n1)N1CCN(S(=O)(=O)c2ccccc2)CC1`, the viability in test [1] was 80.5%; in test [3], 80.5% (inactive); in test [4], 97.4% (inactive); in test [5], 102% (inactive); in test [6] (setting [9]), 106%; in test [6] (setting [10]), 102%. Further, in test [2], the Her2 level was 78.5% (inactive). Also, the differential viability (reversal) in test [6] (H69AR cells + 2 uM doxorubicin) is -3.67% (inactive). In addition, the figures for the inhibition in test [7] and in test [8] were 0.91% (inactive) and 9.84% (inactive), respectively.

As to `Cc1cc(NC(=O)CSc2ccc(Cl)cc2)no1`, the viability in test [1] is 88.5%; in test [3], 88.5% (inactive); in test [4], 91.3% (inactive); in test [5], 61% (inactive); in test [6] (setting [9]), 71.7%; in test [6] (setting [10]) it was 61%. Besides, the Her2 level in test [2] is 114% (inactive). Further, the differential viability (reversal) in test [6] (H69AR cells + 2 uM doxorubicin) was -10.7% (inactive). The inhibition was -0.66% (inactive) in test [7] and 22.3% (inactive) in test [8].

With `S=C(c1ccc(-c2cc(Cl)ccc2Cl)o1)N1CCOCC1`, the viability was 80.5% in test [1]; 80.5% (inactive) in test [3]; 86.4% (inactive) in test [4]; 98.5% (inactive) in test [5]; 107% in test [6] (setting [9]); 98.5% in test [6] (setting [10]). Moreover, in test [2], the Her2 level is 85% (inactive). The differential viability (reversal) in test [6] (H69AR cells + 2 uM doxorubicin) is -8.1% (inactive). The figures for the inhibition in test [7] and in test [8] were -0.4% (inactive) and 5.16% (inactive), respectively.

Turning to `O=C(NCC1CCCO1)C1CCCN(S(=O)(=O)c2cccc3nsnc23)C1` (stereo not given), the viability was 95.5% in test [1]; 95.5% (inactive) in test [3]; 93.2% (inactive) in test [4]; 98.5% (inactive) in test [5]; 84.2% in test [6] (setting [9]); 98.5% in test [6] (setting [10]). Besides, in test [2], the Her2 level is 118% (inactive). Moreover, the differential viability (reversal) in test [6] (H69AR cells + 2 uM doxorubicin) was 14.3% (inactive). The inhibition is -2.27% (inactive) in test [7] and -7.62% (inactive) in test [8].

Take `CCn1c(NCc2ccc(N(C)C)cc2)nc2ccccc21`: the viability was 84.5% in test [1]; 84.5% (inactive) in test [3]; 101% (inactive) in test [4]; 97.9% (inactive) in test [5]; 86.7% in test [6] (setting [9]); 97.9% in test [6] (setting [10]). Further, the Her2 level in test [2] was 87.5% (inactive). The differential viability (reversal) in test [6] (H69AR cells + 2 uM doxorubicin) was 11.2% (inactive). For the same compound, the inhibition in test [7] is -2.03% (inactive); in test [8], -1.5% (inactive).
